Bioassay records as filed in PubChem.
Compounds with a hit are over-represented: about 3.5% of the library has one in this group of screens.
RGS4 inh: RGS4 inhibitors, primary screen, cell-based, HEK293 M3R inducible RGS4, calcium flux; AID 463165, 2010; Fluo-4 calcium flux; hits give high values; triggered by carbachol at its EC20; Regulator of G-protein signaling 4 (Homo sapiens), P49798; B-score at 10 µM; 310,000 tested, 0.45% active;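 active means B-score, a plate-corrected calcium signal, over three deviations above library mean, with baseline fluorescence within five deviations of library mean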;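 further: RGS4 expression induced by doxycycline in cells with stable M3 receptor; B-score is computed from the integrated fluorescence ratio over baseline after carbachol; higher B-score means a larger calcium signal and so more RGS4 inhibition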
Target sequence (P49798 whole entry, looked up): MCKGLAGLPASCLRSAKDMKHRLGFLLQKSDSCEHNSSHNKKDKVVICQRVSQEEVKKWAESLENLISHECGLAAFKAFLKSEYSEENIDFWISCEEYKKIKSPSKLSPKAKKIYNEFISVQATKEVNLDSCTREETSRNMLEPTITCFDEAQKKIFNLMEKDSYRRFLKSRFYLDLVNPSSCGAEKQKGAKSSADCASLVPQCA
MrgX1 PAM: positive allosteric modulators of MrgX1, primary screen, HEK293 cells, Fluo-4 calcium flux; Mas-related G-protein coupled receptor member X1 (Homo sapiens), Q96LB2; FDSS; hits give high values; B-score at 10 µM; 310,000 tested, 0.63% active;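 active means plate-corrected calcium response at least 3 library SD above typical, normal starting fluorescence, not activating the receptor alone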;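 further: compound read alongside a low EC10 to EC30 dose of BAM8-22 agonist; peak minus trough fluorescence over baseline measured at the second addition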
Target sequence (Q96LB2 whole entry, looked up): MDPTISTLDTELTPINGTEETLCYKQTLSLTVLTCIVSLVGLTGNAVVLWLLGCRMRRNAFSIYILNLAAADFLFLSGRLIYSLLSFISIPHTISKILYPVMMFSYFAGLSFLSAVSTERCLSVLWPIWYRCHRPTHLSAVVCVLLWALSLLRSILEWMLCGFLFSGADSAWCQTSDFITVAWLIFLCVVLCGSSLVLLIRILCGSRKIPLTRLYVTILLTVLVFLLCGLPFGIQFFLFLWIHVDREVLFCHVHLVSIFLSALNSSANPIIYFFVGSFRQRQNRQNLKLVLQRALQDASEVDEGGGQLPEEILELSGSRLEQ
MrgX1 antag: antagonists of human MrgX1 receptor, primary screen, HEK293 cells, Fluo-4 calcium flux | Mas-related G-protein coupled receptor member X1 (Homo sapiens), Q96LB2 | BAM8-22 antagonism; hits give low values | B-score at 10 µM | 310,000 tested, 1.3% active | AID 588676, 2011;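 active means calcium-response B-score plate-corrected more than 3 library SD below zero, starting fluorescence within 5 deviations, no agonist response on first addition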;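 further: peak minus trough fluorescence over baseline after final BAM8-22 challenge near maximal dose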
MrgX1 ag: agonists of human MrgX1 receptor, primary screen, HEK293 cells, Fluo-4 calcium flux | B-score at 10 µM | Fluo-4 calcium fluorescence, agonist mode; hits give high values | 310,000 tested, 0.44% active;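 active means calcium response B-score plate-corrected fluorescence ratio at least 3 library SD, with starting fluorescence B-score inside 5 SD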
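Material: MrgX1-expressing HEK293 cells / Dosing: compound as first of three additions / Incubation: overnight seeding, then 1 h dark dye loading / Signal: Fluo-4 NW calcium fluorescence / Evaluation: B-scored fluorescence response ratio / Benchmarks: positive and negative control wells on each plate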
RGS4 act: RGS4 potentiators or activators, primary screen, cell-based, HEK293 M3R inducible RGS4, calcium flux | carbachol calcium flux Fluo4; hits give low values | B-score at 10 µM | 310,000 tested, 0.92% active;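 active means B-score of the integrated calcium signal more than 4 SD below the library mean, with starting fluorescence not abnormally high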;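 further: negative B-score means reduced calcium response which marks RGS4 activation or potentiation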
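System – HEK293 FlpIn-TREx cells, stable M3R, doxycycline-inducible RGS4 · Reagent – ECmax carbachol challenge · Times – compound preincubation 20 min at room temperature before agonist · Technique – Fluo4 fluorescence kinetic imaging of calcium · Measure – B score of integrated Fluo4 ratio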
RGS4 act valid: reduced carbachol calcium response, RGS4-induced M3R cells, confirmation, RGS4 activator project, cell-based, HEK293 M3R/RGS4 inducible, calcium flux, duplicate; shares compounds with RGS4 act; carbachol calcium flux Fluo4; inhibition, % at 10 µM; 1,100 tested, 89% active;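 active means inhibition above 3 SD of the buffer control wells, cut at about 41% in these data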;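 further: signal is the integrated peak-minus-minimum Fluo4 fluorescence over baseline ratio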
M3R Ca counter: counter-screen for RGS4 activators: effect in non-induced cells; shares compounds with RGS4 act; HEK293 M3R non-induced RGS4, Fluo4 calcium flux; after carbachol challenge at its EC90; inhibition, % at 10 µM; 1,100 tested, 82% active;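 active means inhibition exceeding 3 SD of buffer-only control wells, cut at about 26% in these data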;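 further: percent drop in integrated peak-minus-baseline over baseline Fluo4 ratio after carbachol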
A number is an active result.

What do the screens show for `CCOC(=O)CSc1nc2cc3c(cc2cc1C#N)OCO3`?
MrgX1 PAM: inactive; MrgX1 antag: inactive; MrgX1 ag: inactive

What do the screens show for `Cc1ccc(S(=O)(=O)NN2C(=O)/C(=C\c3ccc(Cl)cc3)SC2=S)cc1`?
RGS4 inh: inactive; MrgX1 PAM: inactive; MrgX1 antag: inactive; MrgX1 ag: inactive; RGS4 act: inactive

Results for Cc1cccc(-n2ncc3c2CCCC3NC(=O)CCN2Cc3ccccc3C2=O)c1C (centres undefined) ?
RGS4 inh: inactive; MrgX1 PAM: inactive; MrgX1 antag: inactive; MrgX1 ag: inactive; RGS4 act: inactive

Results for CCOC(=O)CSc1nc(C)c(C(C)=O)cc1C(N)=O ?
RGS4 inh: inactive; MrgX1 PAM: inactive; MrgX1 antag: inactive; MrgX1 ag: inactive; RGS4 act: inactive

What do the screens show for `C/C(=N\NC(=O)C1CC1)c1ccc(Cl)c(Cl)c1`?
RGS4 inh: inactive; MrgX1 PAM: inactive; MrgX1 antag: inactive; MrgX1 ag: inactive; RGS4 act: inactive

Results for CC(C(=O)Nc1ccccc1-c1ccccc1)N(C)Cc1nc2ccccc2c(=O)[nH]1 (centres undefined) ?
RGS4 inh: inactive; MrgX1 PAM: inactive; MrgX1 antag: inactive; MrgX1 ag: inactive; RGS4 act: inactive

What do the screens show for `O=C1/C(=C/c2ccc([N+](=O)[O-])cc2)CCc2ccccc21`?
RGS4 inh: inactive; MrgX1 PAM: inactive; MrgX1 antag: inactive; MrgX1 ag: inactive; RGS4 act: inactive

Results for Cc1cc(C(=O)NCC(C)(C)N2CCOCC2)c(C)o1 ?
RGS4 inh: inactive; MrgX1 PAM: inactive; MrgX1 antag: inactive; MrgX1 ag: inactive; RGS4 act: inactive

How did Cc1cc(C)c2oc(C(=O)N3CCN(Cc4ccccc4)CC3)cc(=O)c2c1 do in these assays?
RGS4 inh: inactive; MrgX1 PAM: inactive; MrgX1 antag: inactive; MrgX1 ag: inactive; RGS4 act: inactive

How did O=C(CC1OC(=O)c2ccccc21)Nc1ccc(Cl)c(S(=O)(=O)N2CCCCC2)c1 (centres undefined) do in these assays?
RGS4 inh: inactive; MrgX1 PAM: inactive; MrgX1 antag: inactive; MrgX1 ag: inactive; RGS4 act: inactive

Results for O=C1C(NS(=O)(=O)c2cccs2)=C(N2CCN(Cc3ccccc3)CC2)C(=O)c2ccccc21 ?
RGS4 inh: inactive; MrgX1 PAM: inactive; MrgX1 antag: inactive; MrgX1 ag: inactive; RGS4 act: -8.1; RGS4 act valid: 63; M3R Ca counter: inactive

What do the screens show for `Cc1nc(SCC(=O)Nc2cc(Cl)ccc2[N+](=O)[O-])nc(C)c1C`?
RGS4 inh: inactive; MrgX1 PAM: inactive; MrgX1 antag: inactive; MrgX1 ag: inactive; RGS4 act: inactive

Results for CN(CCO)c1nc(N)c2c(N)nc3c(c2c1C#N)CC(=O)N3Cc1cccs1 ?
RGS4 inh: inactive; MrgX1 PAM: inactive; MrgX1 antag: inactive; MrgX1 ag: inactive; RGS4 act: inactive

What do the screens show for `CCN=C1SC(C(=O)Nc2cccc(Br)c2)CC(=O)N1CC` (centres undefined)?
RGS4 inh: inactive; MrgX1 PAM: inactive; MrgX1 antag: inactive; MrgX1 ag: inactive; RGS4 act: -7.8; RGS4 act valid: 56; M3R Ca counter: 84

What do the screens show for `COc1ccc(/C=C/CN2CCC(CO)(Cc3ccccc3Cl)CC2)cc1`?
RGS4 inh: inactive; MrgX1 PAM: inactive; MrgX1 antag: inactive; MrgX1 ag: inactive; RGS4 act: -9.7; RGS4 act valid: 89; M3R Ca counter: 40

How did Cc1ccc(N(Cc2ccc([N+](=O)[O-])cc2)C(=O)c2ccco2)cc1C do in these assays?
RGS4 inh: inactive; MrgX1 PAM: inactive; MrgX1 antag: inactive; MrgX1 ag: inactive; RGS4 act: -11; RGS4 act valid: 88; M3R Ca counter: 40

How did CC1=CC(C)(C)N(C(=O)CNC2CCCCC2)c2cc(C)ccc21 do in these assays?
RGS4 inh: inactive; MrgX1 PAM: inactive; MrgX1 antag: inactive; MrgX1 ag: inactive; RGS4 act: -8.5; RGS4 act valid: 94; M3R Ca counter: 97

What do the screens show for `Cc1nc2ccccn2c1C(=O)NN=C1C2CC3CC(C2)CC1C3`?
RGS4 inh: inactive; MrgX1 PAM: inactive; MrgX1 antag: inactive; MrgX1 ag: inactive; RGS4 act: inactive

How did O=Cc1ccc(OCC(=O)NCC2CCCO2)cc1 (centres undefined) do in these assays?
RGS4 inh: inactive; MrgX1 PAM: inactive; MrgX1 antag: inactive; MrgX1 ag: inactive; RGS4 act: inactive

What do the screens show for `O=C(CCC1CCCN(Cc2cccc3c2OCO3)C1)NCc1ccc(F)c(F)c1` (centres undefined)?
RGS4 inh: inactive; MrgX1 PAM: inactive; MrgX1 antag: inactive; MrgX1 ag: inactive; RGS4 act: -9.4; RGS4 act valid: 50; M3R Ca counter: 33

Results for Cc1ccc(C(=O)c2cnc3ccccc3c2-c2ccccc2)cc1 ?
RGS4 inh: inactive; MrgX1 PAM: inactive; MrgX1 antag: inactive; MrgX1 ag: inactive; RGS4 act: -8.3; RGS4 act valid: 78; M3R Ca counter: 58

Results for CCOC(=O)c1ccc(NC(=S)N2CCCC(C)C2)cc1 (centres undefined) ?
RGS4 inh: inactive; MrgX1 PAM: inactive; MrgX1 antag: inactive; MrgX1 ag: inactive; RGS4 act: -8.9; RGS4 act valid: 79; M3R Ca counter: 26

How did CCCCn1c2ccccc2c2nnc(SCCN3CCCCC3)nc21 do in these assays?
RGS4 inh: inactive; RGS4 act: -8.5; RGS4 act valid: 92; M3R Ca counter: 78

Results for CN1CCN(C2=Cc3ccccc3Sc3cc(F)ccc32)CC1 ?
RGS4 inh: inactive; MrgX1 PAM: 8.2; MrgX1 antag: inactive; MrgX1 ag: inactive; RGS4 act: -12; RGS4 act valid: 92; M3R Ca counter: 94

Results for O=C(NC1CCCC1)c1cc(COc2ccc3ncccc3c2)on1 ?
RGS4 inh: inactive; MrgX1 PAM: inactive; MrgX1 antag: inactive; MrgX1 ag: inactive; RGS4 act: inactive

What do the screens show for `CC(Oc1cccc2cccnc12)C(=O)N/N=C/c1ccc2c(c1)OCO2` (centres undefined)?
RGS4 inh: inactive; MrgX1 PAM: inactive; MrgX1 antag: inactive; MrgX1 ag: inactive; RGS4 act: -13; RGS4 act valid: inactive; M3R Ca counter: inactive
